# Measured values as given in ChEMBL document CHEMBL1833870, “Deconstruction of the α4β2 nicotinic acetylcholine receptor positive allosteric modulator desformylflustrabromine” (J Med Chem, 2011).
# Counter-ions that a name gives are not always drawn. Activity calls are given as the source filed them. The rule behind the calls is not given here.
# Tests used:
# [1] = biological target: Neuronal acetylcholine receptor subunit alpha-7 (Homo sapiens, UniProt P36544); experiment: Antagonist activity at human alpha7 nAChR expressed in xenopus oocyte assessed as inhibition of acetylcholine-induced current by two-electrode voltage clamp assay; assay type: functional
# Neuronal acetylcholine receptor subunit alpha-7, sequence (P36544 whole entry, the tested form may be a part): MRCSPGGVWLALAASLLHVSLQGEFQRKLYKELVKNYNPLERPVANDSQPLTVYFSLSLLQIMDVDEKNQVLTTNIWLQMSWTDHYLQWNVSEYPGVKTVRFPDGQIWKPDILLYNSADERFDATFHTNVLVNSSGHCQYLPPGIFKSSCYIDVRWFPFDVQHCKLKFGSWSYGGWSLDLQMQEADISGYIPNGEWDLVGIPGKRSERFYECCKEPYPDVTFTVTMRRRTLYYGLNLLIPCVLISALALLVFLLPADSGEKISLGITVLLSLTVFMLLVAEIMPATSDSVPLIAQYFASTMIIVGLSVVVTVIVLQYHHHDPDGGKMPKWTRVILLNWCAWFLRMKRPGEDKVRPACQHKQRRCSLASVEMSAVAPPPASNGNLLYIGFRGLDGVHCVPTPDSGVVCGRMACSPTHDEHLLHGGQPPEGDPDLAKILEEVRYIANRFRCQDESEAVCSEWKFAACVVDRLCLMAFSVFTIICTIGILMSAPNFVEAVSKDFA
# Method in brief: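 Xenopus stage IV oocytes were injected with human α7 cRNA (50 nL, 0.2 ng/nL) and kept 24–72 h at 19 °C. Recording was by two-electrode voltage clamp with ND-96 perfusion (pH 7.4) at 20 mL/min. Compound dissolved in ND-96 was co-applied with ACh, and inhibition of the ACh response was read. Concentration–response data were fit by non-linear regression.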
# [2] = biological target: T1, Neuronal acetylcholine receptor; alpha4/beta2 (Homo sapiens, UniProt P17787+P43681); experiment: Agonist activity at human alpha4beta2 nACHR expressed in xenopus oocyte assessed as potentiation of acetylcholine-induced current by two electrode voltage clamp assay; assay type: functional
# T1 sequence (P17787 whole entry, the tested form may be a part): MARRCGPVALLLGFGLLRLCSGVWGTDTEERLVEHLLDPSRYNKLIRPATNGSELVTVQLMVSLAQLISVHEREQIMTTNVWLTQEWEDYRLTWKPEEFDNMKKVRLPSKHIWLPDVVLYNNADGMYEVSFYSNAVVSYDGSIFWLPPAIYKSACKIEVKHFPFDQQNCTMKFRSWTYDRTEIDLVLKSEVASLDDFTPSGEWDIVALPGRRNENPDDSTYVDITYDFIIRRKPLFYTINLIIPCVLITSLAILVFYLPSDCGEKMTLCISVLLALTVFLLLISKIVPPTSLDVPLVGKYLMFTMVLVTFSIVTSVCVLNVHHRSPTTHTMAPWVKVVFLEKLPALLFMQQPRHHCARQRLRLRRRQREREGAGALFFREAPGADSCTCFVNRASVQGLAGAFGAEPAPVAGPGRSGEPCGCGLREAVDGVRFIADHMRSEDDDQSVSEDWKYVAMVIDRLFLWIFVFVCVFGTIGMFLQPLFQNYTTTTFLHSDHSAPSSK
# T1 sequence (P43681 whole entry, the tested form may be a part): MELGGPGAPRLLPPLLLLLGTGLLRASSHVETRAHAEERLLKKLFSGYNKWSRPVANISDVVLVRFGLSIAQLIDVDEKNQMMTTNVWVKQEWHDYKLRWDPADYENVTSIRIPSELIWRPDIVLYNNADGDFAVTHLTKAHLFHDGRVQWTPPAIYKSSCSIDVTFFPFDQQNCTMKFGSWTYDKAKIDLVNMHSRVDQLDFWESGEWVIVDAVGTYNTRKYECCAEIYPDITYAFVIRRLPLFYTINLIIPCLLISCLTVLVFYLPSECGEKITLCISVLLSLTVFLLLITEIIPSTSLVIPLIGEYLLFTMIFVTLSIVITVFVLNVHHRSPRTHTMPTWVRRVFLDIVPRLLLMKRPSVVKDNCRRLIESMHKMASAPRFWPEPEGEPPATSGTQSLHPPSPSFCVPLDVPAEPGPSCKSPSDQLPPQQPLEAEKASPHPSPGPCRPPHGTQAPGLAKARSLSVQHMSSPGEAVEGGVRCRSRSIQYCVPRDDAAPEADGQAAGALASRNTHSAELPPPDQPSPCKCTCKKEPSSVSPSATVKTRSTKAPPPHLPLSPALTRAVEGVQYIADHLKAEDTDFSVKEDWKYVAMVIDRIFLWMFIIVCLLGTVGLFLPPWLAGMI
# Method in brief: (§1)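 Human α4 and β2 cRNA injected into stage IV Xenopus oocytes (50 nL total at 0.2 ng/nL, subunit ratio as appropriate), then incubated 24–72 h at 19 °C. Two-electrode voltage clamp in a vertical flow chamber perfused with ND-96 (pH 7.4) at 20 mL/min. Compound in ND-96 was co-applied with ACh, and the enhancement of current was measured. Concentration–response curves were fit by non-linear regression.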
# [3] = biological target: T1, Neuronal acetylcholine receptor; alpha4/beta2; experiment: Agonist activity at human alpha4beta2 nACHR expressed in xenopus oocyte assessed as potentiation of acetylcholine-induced current by two electrode voltage clamp assay relative to acetylcholine; assay type: functional; method in brief: as §1
# Homo sapiens = species: Homo sapiens; experiment: Selectivity ratio of IC50 for human alpha7 nAChR to IC50 for human alpha4beta2 nAChR
SMILES,EC50 [1],pEC50 [2],EC50 ([2]; read-out: pEC50 (converted)),Emax [3],EC50 ([2]; read-out: EC50),Ratio IC50 (Homo sapiens)
CCCc1[nH]c2ccccc2c1CCNC,44.7 µM,inactive,,,,
CCCc1[nH]c2cc(Br)ccc2c1CCNC,20.9 µM,inactive,,,,
CCC(C)c1[nH]c2ccccc2c1CCNC (racemic),9.77 µM,inactive,,,,
CNCCc1c(C(C)(C)C)[nH]c2ccccc12,4.79 µM,,3.98 µM,,,
CNCCc1c(C(C)C)[nH]c2ccccc12,,inactive,,,,
C=CC(C)(C)c1[nH]c2cc(Br)ccc2c1CCN,5.75 µM,,0.513 µM,,,
C=CC(C)(C)c1[nH]c2ccccc2c1CCNC,7.76 µM,,7.24 µM,250%,6.77 µM,
CNCCc1c[nH]c2cc(Br)ccc12,11 µM,inactive,,,,
CCC(C)(C)c1[nH]c2ccccc2c1CCNC,20.4 µM,,3.02 µM,260%,1.22 µM,
CCC(C)(C)c1[nH]c2cc(Br)ccc2c1CCNC,25.7 µM,,0.138 µM,290%,0.1 µM,190
C=CCc1[nH]c2cc(Br)ccc2c1CCNC,29.5 µM,inactive,,,,
C=CC(C)(C)c1[nH]c2cc(Br)ccc2c1CCNC [DESFORMYLFLUSTRABROMINE HYDROCHLORIDE],1.86 µM,,0.331 µM,,0.32 µM,
